Results reported in ChEMBL document CHEMBL5523707, “Novel Inhibitory Site Revealed by XAP044 Mode of Action on the Metabotropic Glutamate 7 Receptor Venus Flytrap Domain” (J Med Chem, 2024).
Calls of active or inactive are those of the source. The calls are words filed in the database; no cut-off is given here.

Experiments:
[1] = biological target: T1, Metabotropic glutamate receptor 7 (Rattus norvegicus, UniProt P35400); experiment: Antagonist activity against LSP4-202-induced rat mGlu7 activation transfected in HEK293 cells co-transfected with chimeric Gqi9 assessed as decrease in LSP4-202 potency by measuring LSP4-202 pEC50 incubated for 24 hrs by IP-one HTRF assay; format: functional, cell-based
T1 sequence (P35400 whole entry): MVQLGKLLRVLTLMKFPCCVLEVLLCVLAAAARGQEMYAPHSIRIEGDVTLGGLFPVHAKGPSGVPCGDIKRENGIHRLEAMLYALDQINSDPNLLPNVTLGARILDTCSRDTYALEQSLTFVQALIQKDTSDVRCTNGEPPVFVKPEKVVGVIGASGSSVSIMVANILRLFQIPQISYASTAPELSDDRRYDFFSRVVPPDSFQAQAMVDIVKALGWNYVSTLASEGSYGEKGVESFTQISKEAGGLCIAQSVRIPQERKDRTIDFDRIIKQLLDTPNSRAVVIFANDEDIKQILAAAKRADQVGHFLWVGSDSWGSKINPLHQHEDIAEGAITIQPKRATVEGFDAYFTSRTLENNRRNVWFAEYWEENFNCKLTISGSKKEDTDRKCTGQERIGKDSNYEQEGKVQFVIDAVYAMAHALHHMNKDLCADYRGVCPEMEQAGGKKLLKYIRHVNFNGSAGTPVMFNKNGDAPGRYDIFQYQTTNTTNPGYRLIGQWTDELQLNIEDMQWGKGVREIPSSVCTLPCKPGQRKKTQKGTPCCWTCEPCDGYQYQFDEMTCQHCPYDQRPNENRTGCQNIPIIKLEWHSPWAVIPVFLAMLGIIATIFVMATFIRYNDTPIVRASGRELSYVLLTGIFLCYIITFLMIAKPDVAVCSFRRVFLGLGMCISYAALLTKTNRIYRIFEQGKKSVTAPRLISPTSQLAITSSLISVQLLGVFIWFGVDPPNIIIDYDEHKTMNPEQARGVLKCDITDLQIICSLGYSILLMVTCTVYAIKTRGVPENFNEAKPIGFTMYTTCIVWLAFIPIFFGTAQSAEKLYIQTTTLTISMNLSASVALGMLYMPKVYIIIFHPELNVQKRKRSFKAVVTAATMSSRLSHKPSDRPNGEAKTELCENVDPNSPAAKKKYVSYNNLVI
Procedure, shortened: (§1)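 IP-One HTRF IP1 read-out in HEK293 transiently expressing rat mGlu7 plus chimeric Gqα9, 24 h after electroporation. LSP4-2022 concentration-response was tested with derivatives at 30 or 100 µM. Gives pEC50, pEC50/pEC50 control ratio, and max as % of LSP4-2022 maximal effect over basal. Triplicates, n independent experiments; paired t-test.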

[2] = biological target: Metabotropic glutamate receptor 4 (Rattus norvegicus, UniProt P31423); experiment: Agonist activity against wild type rat mGlu4; format: functional
[3] = biological target: Metabotropic glutamate receptor 4 (Rattus norvegicus, UniProt P31423, R60A); experiment: Agonist activity against rat mGlu4 R60A mutant
[4] = biological target: Metabotropic glutamate receptor 4 (Rattus norvegicus, UniProt P31423, K74A); experiment: Agonist activity against rat mGlu4 K74A mutant
Chain of Metabotropic glutamate receptor 4 (Rattus norvegicus, UniProt P31423, K74A) (P31423 33-912 K74A limits assumed): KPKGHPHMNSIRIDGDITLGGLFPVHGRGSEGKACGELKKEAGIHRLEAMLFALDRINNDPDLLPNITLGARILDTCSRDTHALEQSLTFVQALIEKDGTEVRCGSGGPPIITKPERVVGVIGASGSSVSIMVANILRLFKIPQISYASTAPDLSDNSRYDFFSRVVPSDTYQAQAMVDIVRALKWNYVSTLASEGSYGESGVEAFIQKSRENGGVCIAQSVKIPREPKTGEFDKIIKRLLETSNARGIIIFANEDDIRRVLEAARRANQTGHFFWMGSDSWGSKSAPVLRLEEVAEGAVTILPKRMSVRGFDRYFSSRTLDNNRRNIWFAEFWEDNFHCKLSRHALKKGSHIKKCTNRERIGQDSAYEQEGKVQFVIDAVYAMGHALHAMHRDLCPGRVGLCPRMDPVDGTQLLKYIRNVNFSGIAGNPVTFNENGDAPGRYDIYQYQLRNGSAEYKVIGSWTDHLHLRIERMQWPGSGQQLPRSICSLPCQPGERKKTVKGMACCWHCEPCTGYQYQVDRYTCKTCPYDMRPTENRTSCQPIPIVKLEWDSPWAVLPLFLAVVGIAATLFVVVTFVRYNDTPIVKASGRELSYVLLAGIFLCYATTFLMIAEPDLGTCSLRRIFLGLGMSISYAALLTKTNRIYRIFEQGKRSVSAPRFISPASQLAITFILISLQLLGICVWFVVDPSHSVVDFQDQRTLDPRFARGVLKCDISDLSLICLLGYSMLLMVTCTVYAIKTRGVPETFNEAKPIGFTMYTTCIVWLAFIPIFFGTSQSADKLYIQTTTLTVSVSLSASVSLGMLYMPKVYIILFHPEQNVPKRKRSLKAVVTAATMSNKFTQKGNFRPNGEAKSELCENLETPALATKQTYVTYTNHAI

[5] = biological target: Metabotropic glutamate receptor 4 (Rattus norvegicus, UniProt P31423, S160A); experiment: Agonist activity against rat mGlu4 S160A mutant
[6] = biological target: Metabotropic glutamate receptor 4 (Rattus norvegicus, UniProt P31423, S160D); experiment: Agonist activity against rat mGlu4 S160D mutant
[7] = biological target: Metabotropic glutamate receptor 4 (Rattus norvegicus, UniProt P31423, R258A); experiment: Agonist activity at rat mGlu4 R258A mutant
Chain of Metabotropic glutamate receptor 4 (Rattus norvegicus, UniProt P31423, R258A) (P31423 33-912 R258A limits assumed): as the sequence (P31423 33-912 K74A limits assumed) above, with A42K, R226A counted along it

[8] = Agonist activity at rat mGlu4 R258Q/D262/R263 mutant
[9] = Agonist activity at rat mGlu4 loop beta-10-alpha7 region
[10] = biological target: T1, Metabotropic glutamate receptor 7; experiment: Agonist activity at wild type rat mGlu7; format: functional
Procedure, shortened: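 HEK293 cells were transiently transfected by electroporation with rat mGlu7 plasmid plus chimeric Gqα9 to couple to phospholipase C. They were grown in DMEM with 10% FBS on polyornithine-coated wells at 150 000 cells/well.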

[11] = biological target: Metabotropic glutamate receptor 7 (Rattus norvegicus, UniProt P35400, K60A); experiment: Agonist activity at rat mGlu7 K60A mutant
[12] = biological target: Metabotropic glutamate receptor 7 (Rattus norvegicus, UniProt P35400, K60A/S160A); experiment: Agonist activity at rat mGlu7 K60A/S160A mutant
[13] = biological target: Metabotropic glutamate receptor 7 (Rattus norvegicus, UniProt P35400, N74A); experiment: Agonist activity at rat mGlu7 N74A mutant
Chain of Metabotropic glutamate receptor 7 (Rattus norvegicus, UniProt P35400, N74A) (P35400 35-915 N74A limits assumed): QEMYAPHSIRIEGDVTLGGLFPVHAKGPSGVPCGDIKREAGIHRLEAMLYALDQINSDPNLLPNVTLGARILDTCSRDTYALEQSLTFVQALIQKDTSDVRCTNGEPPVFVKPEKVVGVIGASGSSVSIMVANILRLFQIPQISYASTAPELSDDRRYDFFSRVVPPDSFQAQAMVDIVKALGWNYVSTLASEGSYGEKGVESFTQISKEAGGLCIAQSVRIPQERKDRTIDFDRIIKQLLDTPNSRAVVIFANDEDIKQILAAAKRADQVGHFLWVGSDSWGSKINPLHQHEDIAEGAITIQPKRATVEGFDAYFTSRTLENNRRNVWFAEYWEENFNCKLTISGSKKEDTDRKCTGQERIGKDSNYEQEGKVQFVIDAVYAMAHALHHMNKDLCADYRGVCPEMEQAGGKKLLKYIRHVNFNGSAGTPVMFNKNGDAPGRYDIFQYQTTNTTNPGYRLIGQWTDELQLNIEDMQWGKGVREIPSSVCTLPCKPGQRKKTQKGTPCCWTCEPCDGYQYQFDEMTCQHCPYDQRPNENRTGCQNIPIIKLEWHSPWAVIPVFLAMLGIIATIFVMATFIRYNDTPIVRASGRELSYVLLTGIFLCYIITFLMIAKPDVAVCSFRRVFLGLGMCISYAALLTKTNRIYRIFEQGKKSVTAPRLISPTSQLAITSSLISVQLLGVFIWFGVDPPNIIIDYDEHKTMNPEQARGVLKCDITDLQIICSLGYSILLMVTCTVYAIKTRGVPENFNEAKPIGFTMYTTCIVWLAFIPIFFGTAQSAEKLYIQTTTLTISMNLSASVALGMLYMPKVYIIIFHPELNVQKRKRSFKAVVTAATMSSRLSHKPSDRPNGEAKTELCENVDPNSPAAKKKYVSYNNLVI

[14] = biological target: Metabotropic glutamate receptor 7 (Rattus norvegicus, UniProt P35400, N74K); experiment: Agonist activity at rat mGlu7 N74K mutant
[15] = biological target: Metabotropic glutamate receptor 7 (Rattus norvegicus, UniProt P35400, S160A); experiment: Agonist activity at rat mGlu7 S160A mutant
[16] = biological target: Metabotropic glutamate receptor 7 (Rattus norvegicus, UniProt P35400, Q258A); experiment: Agonist activity at rat mGlu7 Q258A mutant
[17] = Agonist activity at rat mGlu7 Q258R/D262/R263 mutant
[18] = Agonist activity at rat mGlu7 loop beta10-alpha7 region
[19] = Agonist activity at rat mGlu7 N74K/loop 4 region
[20] = Agonist activity at rat mGlu7 S229A mutant
[21] = Agonist activity at rat mGlu7 K233A mutant
[22] = Agonist activity at rat mGlu7 K233S mutant
[23] = Agonist activity at rat mGlu7 K233D mutant
[24] = Agonist activity at rat mGlu7 S237A mutant
[25] = Agonist activity at rat mGlu7 N288A mutant
[26] = Agonist activity at rat mGlu7 D314A mutant
[27] = biological target: T1, Metabotropic glutamate receptor 7; experiment: Inhibition of [3H] -LY341495 binding to rat mGlu7 expressed in CHO cell membrane incubated for 30 mins by liquid scintillation analysis
Rattus norvegicus [28] = species: Rattus norvegicus; experiment: Ratio of pEC50 for antagonist activity against LSP4-202-induced rat mGlu7 activation transfected in HEK293 cells co-transfected with chimeric Gqi9 assessed as decrease in LSP4-202 potency to pEC50 for LSP4-202-induced rat mGlu7 activation transfected in HEK293 cells co-transfected with chimeric Gqi9; format: cell-based; procedure, shortened: as §1
[29] = biological target: Metabotropic glutamate receptor 7 (Rattus norvegicus) (UniProt P35400); experiment: Antagonist activity against LSP4-202-induced rat mGlu7 activation transfected in HEK293 cells co-transfected with chimeric Gqi9 assessed as decrease in LSP4-202 potency by measuring LSP4-202 maximum efficacy at 30 to 100 uM incubated for 24 hrs by IP-one HTRF assay relative to control; format: functional, cell-based; conditions: filed as antagonist, dose 30-100 µM; procedure, shortened: as §1
Chain of Metabotropic glutamate receptor 7 (Rattus norvegicus) (P35400 whole entry): as the sequence (P35400 whole entry) above

[30] = biological target: T1, Metabotropic glutamate receptor 7; experiment: Antagonist activity against rat mGlu7 activation transfected in HEK293 cells co-transfected with chimeric Gqi9 incubated for 24 hrs in presence of LSP4-2022 by IP-one HTRF assay; format: functional, cell-based; conditions: read-out: IC50
Procedure, shortened: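 Inhibition curves were run with increasing inhibitor concentrations against IP1 production by 30 µM LSP4-2022. Rat mGlu7 was co-expressed with Gqα9 in HEK293 and assayed 24 h post-transfection with IP-One HTRF. IC50/pIC50 are means ± sem of independent experiments in triplicates. pIC50 compared to reference by unpaired t-test.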

[31] = biological target: Metabotropic glutamate receptor 7 (Rattus norvegicus) (UniProt P35400); experiment: Non-competitive antagonist activity against rat mGlu7 receptor assessed as decrease in L-AP4 effect at 1 to 100 uM; conditions: filed as antagonist, dose 1-100 µM
[32] = biological target: T1, Metabotropic glutamate receptor 7; experiment: Inhibition of [3H] -LY341495 binding to rat mGlu7 expressed in CHO cell membrane incubated for 30 mins in presence of LY341495 by liquid scintillation analysis; format: cell membranes
[33] = Antagonist activity against LSP4-202-induced rat mGlu7 S229A mutant assessed as decrease in LSP4-202 potency by measuring LSP4-202 pEC50
[34] = Antagonist activity against LSP4-202-induced rat mGlu7 K233A mutant assessed as decrease in LSP4-202 potency by measuring LSP4-202 pEC50
[35] = Antagonist activity at LSP4-202-induced rat mGlu7 K233S mutant assessed as decrease in LSP4-202 potency by measuring LSP4-202 pEC50
[36] = Antagonist activity against LSP4-202-induced rat mGlu7 K233D mutant assessed as decrease in LSP4-202 potency by measuring LSP4-202 pEC50
[37] = Antagonist activity against LSP4-202-induced rat mGlu7 S237A mutant assessed as decrease in LSP4-202 potency by measuring LSP4-202 pEC50
Rattus norvegicus [38] = species: Rattus norvegicus; experiment: Ratio of pEC50 for antagonist activity against LSP4-202-induced wild type rat mGlu7 assessed as decrease in LSP4-202 potency to pEC50 for LSP4-202-induced wild type rat mGlu7; conditions: filed as antagonist
Rattus norvegicus [39] = species: Rattus norvegicus; experiment: Ratio of pEC50 for antagonist activity against LSP4-202-induced rat mGlu7 S229A mutant assessed as decrease in LSP4-202 potency to pEC50 for LSP4-202-induced rat mGlu7 S229A mutant; conditions: filed as antagonist
Rattus norvegicus [40] = species: Rattus norvegicus; experiment: Ratio of pEC50 for antagonist activity against LSP4-202-induced rat mGlu7 K233A mutant assessed as decrease in LSP4-202 potency to pEC50 for LSP4-202-induced rat mGlu7 K233A mutant; conditions: filed as antagonist
Rattus norvegicus [41] = species: Rattus norvegicus; experiment: Ratio of pEC50 for antagonist activity against LSP4-202-induced rat mGlu7 K233S mutant assessed as decrease in LSP4-202 potency to pEC50 for LSP4-202-induced rat mGlu7 K233S mutant; conditions: filed as antagonist
Rattus norvegicus [42] = species: Rattus norvegicus; experiment: Ratio of pEC50 for antagonist activity at LSP4-202-induced rat mGlu7 K233D mutant assessed as decrease in LSP4-202 potency to pEC50 for LSP4-202-induced rat mGlu7 K233D mutant; conditions: filed as antagonist
Rattus norvegicus [43] = species: Rattus norvegicus; experiment: Ratio of pEC50 for antagonist activity against LSP4-202-induced rat mGlu7 S237A mutant assessed as decrease in LSP4-202 potency to pEC50 for LSP4-202-induced rat mGlu7 S237A mutant; conditions: filed as antagonist
Rattus norvegicus [44] = species: Rattus norvegicus; experiment: Ratio of pEC50 for antagonist activity against LSP4-202 induced wild type rat mGlu7 assessed as decrease in LSP4-202 potency by measuring LSP4-202 pEC50 at 1 uM to pEC50 for LSP4-202-induced wild type rat mGlu7
Rattus norvegicus [45] = species: Rattus norvegicus; experiment: Ratio of pEC50 for antagonist activity against LSP4-202 induced wild type rat mGlu7 assessed as decrease in LSP4-202 potency by measuring LSP4-202 pEC50 at 3 uM to pEC50 for LSP4-202-induced wild type rat mGlu7
Rattus norvegicus [46] = species: Rattus norvegicus; experiment: Ratio of pEC50 for antagonist activity against LSP4-202 induced wild type rat mGlu7 assessed as decrease in LSP4-202 potency by measuring LSP4-202 pEC50 at 10 uM to pEC50 for LSP4-202-induced wild type rat mGlu7
Rattus norvegicus [47] = species: Rattus norvegicus; experiment: Ratio of pEC50 for antagonist activity against LSP4-202 induced wild type rat mGlu7 assessed as decrease in LSP4-202 potency by measuring LSP4-202 pEC50 at 30 uM to pEC50 for LSP4-202-induced wild type rat mGlu7
[48] = Antagonist activity against LSP4-202-induced rat mGlu7 […] mutant assessed as decrease in LSP4-202 potency by measuring LSP4-202 pEC50 at 10 uM
[49] = Antagonist activity against LSP4-202-induced rat mGlu7 […] mutant assessed as decrease in LSP4-202 potency by measuring LSP4-202 pEC50 at 30 uM
[50] = Antagonist activity against LSP4-202-induced rat mGlu7 […] mutant assessed as decrease in LSP4-202 potency by measuring LSP4-202 pEC50 at 100 uM
Rattus norvegicus [51] = species: Rattus norvegicus; experiment: Ratio of pEC50 for antagonist activity against LSP4-202 induced rat mGlu7 S229A mutant assessed as decrease in LSP4-202 potency by measuring LSP4-202 pEC50 at 10 uM to pEC50 for LSP4-202-induced rat mGlu7 S229A mutant
Rattus norvegicus [52] = species: Rattus norvegicus; experiment: Ratio of pEC50 for antagonist activity against LSP4-202 induced rat mGlu7 S229A mutant assessed as decrease in LSP4-202 potency by measuring LSP4-202 pEC50 at 30 uM to pEC50 for LSP4-202-induced rat mGlu7 S229A mutant
Rattus norvegicus [53] = species: Rattus norvegicus; experiment: Ratio of pEC50 for antagonist activity against LSP4-202 induced rat mGlu7 S229A mutant assessed as decrease in LSP4-202 potency by measuring LSP4-202 pEC50 at 100 uM to pEC50 for LSP4-202-induced rat mGlu7 S229A mutant

## N[C@@H](CCP(=O)(O)C(O)c1ccc(OCC(=O)O)cc1)C(=O)O (stereo partly specified)
[1]
  EC50: 19.5 µM
[2]
  EC50: 0.833 µM
[3]
  EC50: 9.07 µM
[4]
  EC50: 0.024 µM
[5]
  EC50: 26.2 µM
[6]
  EC50: 18.5 µM
[7]
  EC50: 4.91 µM
[8]
  EC50: 7 µM
[9]
  EC50: 3.68 µM
[10]
  EC50: 21.2 µM
[11]
  EC50: 178 µM
[12]
  EC50: > 300 µM
[13]
  EC50: 32 µM
[14]
  EC50: 47 µM
[15]
  EC50: > 300 µM
[16]
  EC50: 18.2 µM
[17]
  EC50: 13.9 µM
[18]
  EC50: 2.18 µM
[19]
  EC50: 2.56 µM
[20]
  EC50: 14.5 µM
  pEC50: 4.96
[21]
  EC50: 87.7 µM
  pEC50: 4.06
[22]
  EC50: 40.9 µM
  pEC50: 4.39
[23]
  EC50: 155 µM
  pEC50: 3.83
[24]
  EC50: 18.3 µM
  pEC50: 4.74
[25]
  EC50: 49.3 µM
[26]
  EC50: > 1000 µM

## N[C@](CC1c2ccccc2Oc2ccccc21)(C(=O)O)[C@H]1C[C@@H]1C(=O)O
[27]
  IC50: 0.19 µM

## O=c1c(Oc2ccc(I)cc2)coc2cc(O)ccc12
Rattus norvegicus [28]
  Ratio: 0.82
[29]
  Emax: 96.4%
[30]
  IC50: 4.33 µM
[31]
  Activity: Active
[32]
  IC50: 0.08 µM
[33]
  pEC50: 4.99
[34]
  pEC50: 3.58
[35]
  pEC50: 4.25
[36]
  pEC50: 3.56
[37]
  pEC50: 3.7
Rattus norvegicus [38]
  Ratio: 0.83
Rattus norvegicus [39]
  Ratio: 1.02
Rattus norvegicus [40]
  Ratio: 0.88
Rattus norvegicus [41]
  Ratio: 0.88
Rattus norvegicus [42]
  Ratio: 0.93
Rattus norvegicus [43]
  Ratio: 0.78
Rattus norvegicus [44]
  Ratio: 0.96
Rattus norvegicus [45]
  Ratio: 0.94
Rattus norvegicus [46]
  Ratio: 0.91
Rattus norvegicus [47]
  Ratio: 0.83
[48]
  EC50: 25 µM
  pEC50: 4.6
[49]
  EC50: 49.5 µM
  pEC50: 4.32
[50]
  EC50: 10.9 µM
  pEC50: 4.99
Rattus norvegicus [51]
  Ratio: 0.96
Rattus norvegicus [52]
  Ratio: 0.9
Rattus norvegicus [53]
  Ratio: 1
